Source: ChEMBL document CHEMBL4145685, “Development of Second-Generation CDK2 Inhibitors for the Prevention of Cisplatin-Induced Hearing Loss” (J Med Chem, 2018)
Converted amounts (≈) assume the structure as drawn. The source made the active and inactive calls.

Key:
[1] = Protection against cisplatin-induced cell death in neonatal mouse HEI-OC1 cells assessed as reduction in caspase-3/7 activity; type: functional
Spiral organ of cochlea [2] = test: Protection against cisplatin-induced toxicity in P3 mouse cochlear explants assessed as increase in outer hair cell count incubated for 24 hrs by phalloidin staining based confocal microscopy; type: functional, tissue-based
[3] = biological target: Glycogen synthase kinase-3 beta (Homo sapiens) (UniProt P49841); test: Inhibition of human full length GSK3beta expressed in mammalian expression system at 1 uM
Outline: (§1)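 Competition binding screen at 1 μM over a 468-kinase panel. Kinases were T7-phage-tagged (grown in E. coli BL21-derived host) or produced in HEK-293 cells with DNA tags. They bound to immobilized biotinylated ligand beads with compound for 1 h at room temperature in SeaBlock/PBS/Tween/DTT buffer. Eluted kinase was quantified by qPCR.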

[4] = biological target: Glycogen synthase kinase-3 alpha (Homo sapiens) (UniProt P49840); test: Inhibition of human full length GSK3alpha expressed in bacterial expression system at 1 uM; outline: as §1
[5] = biological target: Cyclin-dependent kinase 7 (Homo sapiens) (UniProt P50613); test: Inhibition of human full length CDK7 expressed in mammalian expression system at 1 uM; outline: as §1
Mus musculus [6] = test: Protection against cisplatin-induced ototoxicity in adult FVB mouse assessed as reduction in outer hair cell loss in middle basal turn at 32 kHz dosed at 50 uM administered to each left ear by transtympanic injection dosed 1 hr before cisplatin injection and measured after 15 days; type: functional, organism-based
Outline: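 After day-15 ABR, cochleae were harvested from transtympanically dosed, cisplatin-treated adult FVB mice. Organ of Corti was stained with phalloidin, anti-parvalbumin and DAPI. OHCs were counted per 160 μm in the 32-kHz (middle basal turn) region. Mean ± SEM, paired 2-tailed t-test.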

Mus musculus [7] = test: Toxicity in adult FVB mouse at 2 to 50 uM dosed to each left ear by transtympanic injection after 15 days; type: organism-based; conditions: in vivo, other, 360 h
Outline: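 Adult FVB mice, blinded and randomized, received transtympanic left-ear 2, 10 or 50 μM compound or vehicle (PBS + 0.5% DMSO, 5 μL). Dosing was a single injection, or two injections 24 h apart in one series. Three to four mice per group. ABRs were recorded at 8, 16, 32 kHz after 15 days.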

Mus musculus [8] = test: Protection against cisplatin-induced ototoxicity in adult FVB mouse assessed as reduction in auditory brainstem response threshold elevation by measuring ABR threshold shits at 16 kHz dosed at 50 uM administered to each left ear by transtympanic injection dosed 1 hr before cisplatin injection and measured after 15 days; type: functional
Outline: (§2)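 P30 FVB mice under isoflurane got a single 5 μL transtympanic injection (50 μM in saline with 0.5% DMSO, or vehicle) into the left ear. Cisplatin was given i.p. 1 h later. Closed-field left-ear ABR thresholds were taken before treatment and at day 15. Shift is post minus pre. Mice losing <10% bodyweight were excluded. Mean ± SEM, paired 2-tailed t-test.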

Spiral organ of cochlea [9] = test: Protection against cisplatin-induced toxicity in P3 mouse cochlear explants assessed as increase in outer hair cell count at 150 nM incubated for 24 hrs by phalloidin staining based confocal microscopy; type: functional, tissue-based
Outline: (§3)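 P3 FVB mouse cochleae were cultured on filters in DMEM with 1% FBS and 50 μg/mL ampicillin, 37 °C, 5% CO2, for 1 d. They were pretreated with compound 1 h, then given cisplatin 150 μM plus compound for 1 d. Fixed in 4% PFA, phalloidin-stained, confocal imaged. OHCs counted per 160 μm; medium-only = full protection, cisplatin-only = none.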

Mus musculus [10] = test: Protection against cisplatin-induced ototoxicity in adult FVB mouse assessed as hearing thresholds at 32 kHz dosed at 50 uM administered to each left ear by transtympanic injection dosed 1 hr before cisplatin injection and measured after 15 days; type: functional, organism-based
Outline: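 P30 FVB mice under isoflurane received 5 μL compound in PBS + 0.5% DMSO into the left ear by transtympanic 33-gauge cannula; vehicle controls matched. Cisplatin i.p. 1 h later; one regimen added a second injection 24 h after cisplatin. Left-ear closed-field ABR thresholds at 8, 16, 32 kHz were taken before treatment and at day 15. Threshold shift is reported as mean ± SEM, paired 2-tailed t-test. Mice losing <10% bodyweight were excluded.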

[11] = Solubility of the compound in citrate phosphate buffered saline incubated for 18 hrs by UV spectroscopy; type: physicochemical; conditions: buffer
Outline: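 A 10 mM DMSO stock was diluted into buffer and held 18 h at room temperature. It was then filtered and mixed 1:1 with 1-propanol. UV spectrum (250–500 nm) AUC was compared with a reference of stock in 1-propanol/isotonic citrate PBS. Triplicate.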

Mus musculus [12] = test: Protection against cisplatin-induced ototoxicity in adult FVB mouse assessed as reduction in auditory brainstem response threshold elevation by measuring ABR threshold shits at 32 kHz dosed at 50 uM administered to each left ear by transtympanic injection dosed 1 hr before cisplatin injection and measured after 15 days; type: functional; outline: as §2
CDK2/Cyclin A2 = CDK2/Cyclin A2 (Homo sapiens, UniProt P24941); test: Inhibition of C-terminal His6-tagged human full length CDK2/N-terminal GST-tagged human full length Cyclin A using histone H1 and [gamma-32P]-ATP incubated for 30 mins by phosphorimage based assay; type: protein-complex assay
Spiral organ of cochlea [13] = test: Protection against cisplatin-induced toxicity in P3 mouse cochlear explants assessed as increase in outer hair cell count at 100 to 500 nM incubated for 24 hrs by phalloidin staining based confocal microscopy; type: functional, tissue-based; outline: as §3
[14] = Mus musculus, HEI-OC1, read-out: EC50

Chain of Glycogen synthase kinase-3 beta (Homo sapiens) (P49841 whole entry, looked up): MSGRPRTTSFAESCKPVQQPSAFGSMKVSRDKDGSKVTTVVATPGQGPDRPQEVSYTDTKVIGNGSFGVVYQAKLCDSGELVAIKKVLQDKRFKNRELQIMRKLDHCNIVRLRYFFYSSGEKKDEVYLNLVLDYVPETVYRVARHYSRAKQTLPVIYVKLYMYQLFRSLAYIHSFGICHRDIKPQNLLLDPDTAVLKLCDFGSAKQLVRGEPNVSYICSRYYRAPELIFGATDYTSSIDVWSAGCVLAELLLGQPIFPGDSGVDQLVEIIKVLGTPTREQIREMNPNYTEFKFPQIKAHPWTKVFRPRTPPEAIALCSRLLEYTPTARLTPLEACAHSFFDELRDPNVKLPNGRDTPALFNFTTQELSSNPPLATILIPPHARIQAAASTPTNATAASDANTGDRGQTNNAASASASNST
Chain of Glycogen synthase kinase-3 alpha (Homo sapiens) (P49840 2-483 limits assumed): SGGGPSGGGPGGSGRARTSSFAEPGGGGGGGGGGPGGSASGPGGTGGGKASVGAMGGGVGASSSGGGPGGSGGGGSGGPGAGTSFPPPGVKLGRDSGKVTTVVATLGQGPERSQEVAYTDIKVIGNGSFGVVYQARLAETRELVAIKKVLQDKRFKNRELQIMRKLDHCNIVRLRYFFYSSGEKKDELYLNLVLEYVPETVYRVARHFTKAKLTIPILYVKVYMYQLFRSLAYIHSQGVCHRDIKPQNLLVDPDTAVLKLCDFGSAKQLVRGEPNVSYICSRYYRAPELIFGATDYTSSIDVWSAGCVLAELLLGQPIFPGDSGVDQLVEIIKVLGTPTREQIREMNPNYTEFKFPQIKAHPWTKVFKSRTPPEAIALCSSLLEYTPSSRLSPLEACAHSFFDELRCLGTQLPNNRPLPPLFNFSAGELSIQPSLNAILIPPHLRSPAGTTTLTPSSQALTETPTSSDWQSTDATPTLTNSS
Chain of Cyclin-dependent kinase 7 (Homo sapiens) (P50613 whole entry): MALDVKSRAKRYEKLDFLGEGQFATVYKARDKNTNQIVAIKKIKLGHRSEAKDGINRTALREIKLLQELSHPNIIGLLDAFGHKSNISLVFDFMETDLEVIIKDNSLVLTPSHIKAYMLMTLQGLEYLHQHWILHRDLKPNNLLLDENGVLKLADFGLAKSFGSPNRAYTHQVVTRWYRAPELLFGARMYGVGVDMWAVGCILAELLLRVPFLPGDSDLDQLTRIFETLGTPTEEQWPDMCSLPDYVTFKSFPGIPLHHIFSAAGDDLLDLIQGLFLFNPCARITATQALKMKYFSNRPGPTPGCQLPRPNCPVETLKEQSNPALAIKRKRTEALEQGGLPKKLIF

| SMILES | EC50 [1] | EC50 [1, 14] | further results |
| --- | --- | --- | --- |
| Cc1[nH]nc(C(N)=O)c1NC(=O)c1cc(F)c(F)c(F)c1 | Not Active |  |  |
| Cc1[nH]nc(C(N)=O)c1NC(=O)c1ccc(OCC2CC2)cc1 | Not Active |  |  |
| O=C(Nc1ccc(F)cc1)c1n[nH]cc1NC(=O)C1CCCCC1 |  | > 32.2 µM |  |
| NS(=O)(=O)c1ccc(CCNc2nccc(-c3ccccn3)n2)cc1 | Not Active |  |  |
| O=C1Cc2c([nH]c3ccc(Br)cc23)-c2ccccc2N1 [KENPAULLONE] |  | 0.349 µM | EC50 (Spiral organ of cochlea [2]): 0.15 µM; inhibition [3]: Active; inhibition [4]: Active; inhibition [5]: Active |
| O=C(NC1CCNCC1)c1n[nH]cc1NC(=O)c1c(F)cccc1F |  | 22.5 µM |  |
| CN(Cc1nccn1Cc1ccccc1)c1nccc(-c2ccccn2)n1 | Not Active |  |  |
| O=C(NC1CCCCC1)c1n[nH]cc1NC(=O)c1c(F)cccc1F |  | > 27.3 µM |  |
| CCCNC(=O)c1c(NC(=O)c2ccc(Cl)cc2Cl)cnn1C | Not Active |  |  |
| Cc1ccc(C(=O)Nc2c(C(=O)N(C)C)nn(C)c2C)cc1 | Not Active |  |  |
| O=C(N[C@H]1CC[C@H](O)CC1)c1n[nH]cc1NC(=O)c1c(F)cccc1F |  |  | inhibition [3]: Active; Activity (Mus musculus [6]): inactive; Activity (Mus musculus [7]): Non-Toxic; Activity (Mus musculus [8]): 10 dB; Activity (Spiral organ of cochlea [9]): Active; inhibition [4]: Active; inhibition [5]: Active |
| Cc1ncc(-c2ccnc(Nc3ccc(S(C)(=O)=O)cc3)n2)n1C(C)C [AZD-5438] |  |  | inhibition [3]: Active; Activity (Mus musculus [6]): Active; Activity (Mus musculus [10]): Active; Activity (Mus musculus [7]): Non-Toxic; solubility [11]: 68.8 µM (≈ 25.6 µg/mL); inhibition [4]: Active; inhibition [5]: Active; Activity (Mus musculus [12]): 14 dB |
| Cc1ccc(-c2ccnc(NCC(C)n3nc(C)cc3C)n2)c(C)n1 (configuration not stated) | Not Active |  |  |
| CCCNC(=O)c1c(NC(=O)c2ccccc2Cl)cnn1C | Not Active |  |  |
| NS(=O)(=O)c1ccc(CNc2nccc(-c3ccccn3)n2)cc1 | Not Active |  |  |
| CCn1cc(NC(=O)c2ccc(COCC(F)(F)F)cc2)c(C(=O)NCC(C)C)n1 |  | 6.75 µM | IC50 (CDK2/Cyclin A2): > 10 µM |
| CCCNC(=O)c1c(NC(=O)c2cc(S(=O)(=O)N3CCCC3)c(Cl)cc2Cl)cnn1C | Not Active |  |  |
| CN[C@@H]1CCN(C(=O)c2ccc(Nc3ncc(F)c(-c4cnc(C)n4C(C)C)n3)cc2)C1 | Not Active |  |  |
| CCCNC(=O)c1c(NC(=O)c2cc(S(=O)(=O)N(C)C)c(Cl)cc2Cl)cnn1C | Not Active |  |  |
| Cc1nc(-c2ccnc(N)n2)cn1Cc1c(Cl)cccc1Cl | Not Active |  |  |
| N[C@H]1CC[C@H](NC(=O)c2n[nH]cc2NC(=O)c2c(F)cccc2F)CC1 |  | > 33.5 µM |  |
| COc1cccc(F)c1C(=O)Nc1c[nH]nc1C(=O)NC1CCNCC1 |  | > 37.2 µM |  |
| Cn1ncc(NC(=O)c2ccc(Cl)cc2Cl)c1C(=O)NCc1ccco1 | Not Active |  |  |
| O=C(Nc1ccc(F)cc1)c1n[nH]cc1NC(=O)c1c(F)cccc1F |  |  | Activity (Spiral organ of cochlea [9]): inactive |
| Cn1ncc(NC(=O)c2ccccc2Cl)c1C(=O)N1CCCCC1 | Not Active |  |  |
| N#Cc1ccc2c(c1)/C(=C1/C=CC(CN3CCOCC3)=CN1)C(=O)N2 |  | 3.63 µM | EC50 (Spiral organ of cochlea [2]): 15 µM |

| SMILES | EC50 [1] | EC50 [1, 14] | further results |
| --- | --- | --- | --- |
| CC(C)CNC(=O)c1c(NC(=O)c2ccc(COCC(F)(F)C(F)F)cc2)cnn1C | Not Active |  |  |
| CNC(=O)c1nn(C)cc1NC(=O)c1ccccc1Cl | Not Active |  |  |
| CCn1cc(NC(=O)c2c(F)cccc2F)c(C(=O)NCC(C)C)n1 | Not Active |  |  |
| c1ccc(Nc2nccc(-c3ccccn3)n2)cc1 | Not Active |  |  |
| O=C(NC1CCNCC1)c1n[nH]cc1NC(=O)c1c(F)cc(F)cc1F |  | > 30.9 µM |  |
| Cc1[nH]nc(C(N)=O)c1NC(=O)C(C)NC(=O)c1ccc(Cl)cc1 (configuration not stated) | Not Active |  |  |
| O=C(N[C@H]1CCCNC1)c1n[nH]cc1NC(=O)c1c(F)cccc1F |  | > 37.9 µM |  |
| CCn1cc(NC(=O)c2ccc(Cn3cc(Cl)cn3)cc2)c(C(=O)NC2CCCC2)n1 |  | 5.04 µM | IC50 (CDK2/Cyclin A2): > 10 µM |
| CC[C@H](CO)Nc1nc(NCc2ccccc2O)c2ncn(C(C)C)c2n1 [OLOMOUCINE II] |  | 0.595 µM | EC50 (Spiral organ of cochlea [2]): 3 µM |
| O=C(NCC1CC1)c1n[nH]cc1NC(=O)c1c(F)cccc1F |  | 0.044 µM | Activity (Spiral organ of cochlea [9]): inactive |
| O=C(Nc1c[nH]nc1C(=O)Nc1ccc(F)cc1)c1ccccc1 |  | > 33.2 µM |  |
| CCn1cc(NC(=O)c2ccc(Cl)cc2Cl)c(C(=O)Nc2ccccc2)n1 |  | 31.1 µM | IC50 (CDK2/Cyclin A2): > 10 µM |
| CCC(Nc1nccc(-c2ccccn2)n1)c1ccc(S(C)(=O)=O)cc1 (configuration not stated) | Not Active |  |  |
| Cc1[nH]nc(C(N)=O)c1NC(=O)c1cc(F)cc(Br)c1 | Not Active |  |  |
| O=C(NC1CCN(C(=O)c2c(Cl)cccc2Cl)CC1)c1n[nH]cc1NC(=O)c1c(Cl)cccc1Cl |  | 0.459 µM | Activity (Spiral organ of cochlea [9]): inactive; IC50 (CDK2/Cyclin A2): 0.76 µM |
| COc1ccc2c(c1)/C(=C/c1cnc[nH]1)C(=O)N2 [SU-9516] |  | 1.59 µM | EC50 (Spiral organ of cochlea [2]): 6 µM |
| Cc1cc(Br)ccc1C(=O)Nc1c(C(N)=O)n[nH]c1C | Not Active |  |  |
| Cn1ncc(NC(=O)c2n[nH]cc2Cl)c1C(=O)N1CCCCC1 | Not Active |  |  |
| Cn1cc(NC(=O)c2c(Cl)cccc2Cl)c(C(=O)NC2CCN(C(=O)c3c(Cl)cccc3Cl)CC2)n1 |  | > 49.4 µM | IC50 (CDK2/Cyclin A2): > 10 µM |
| CCn1cc(NC(=O)c2ccccc2Cl)c(C(=O)NCC(C)C)n1 | Not Active |  |  |
| O=C(NC1CCNCC1)c1n[nH]cc1NC(=O)c1c(Cl)cccc1Cl |  |  | inhibition [3]: Active; Activity (Spiral organ of cochlea [13]): inactive; inhibition [4]: Active; inhibition [5]: Active |
| NS(=O)(=O)c1ccc(N/N=C2\C(=O)Nc3ccc(Br)cc32)cc1 |  | 0.127 µM | EC50 (Spiral organ of cochlea [2]): 1 µM |
| CCn1ccnc1CN(C)c1nccc(-c2ccc(C)nc2C)n1 | Not Active |  |  |
| Cn1cc(NC(=O)c2ccc(Cl)cc2Cl)c(C(=O)NCCc2ccco2)n1 | Not Active |  |  |
| O=C(Cc1ccccc1)Nc1c[nH]nc1C(=O)Nc1ccc(F)cc1 |  | > 32.7 µM |  |
